Source: ChEMBL document CHEMBL1134527, “Discovery of novel mesangial cell proliferation inhibitors using a three-dimensional database searching method” (2001)

How the values were obtained:
Format in all cases: functional
[1] = Compound was tested for the in vitro MC proliferation Inhibitory activity at a dose of 10 uM against normal human mesangial cells
Procedure, shortened: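 Normal human glomerular mesangial cells kept in MCDB131 with amphotericin B, gentamycin and 5% FBS. Seeded 2 × 10⁴ cells/well, grown 3 days, serum-starved 4 days. Then given compound in DMEM + 2% FBS for 18 h with 1 μCi/mL [³H]thymidine. TCA-insoluble counts read by scintillation, four wells per concentration. Inhibition % = (control − sample)/(control − blank), where blank is DMEM alone.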

RPTEC [2] = assay: Compound was evaluated for the renal proximal tubular epithelial cell (RPTEC) proliferation assay using RPTEC's at a dose of 10 uM; conditions: Homo sapiens
Procedure, shortened: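 Human renal proximal tubular epithelial cells, run by the same [³H]thymidine method as the mesangial assay. Compound added in DMEM + 2% FBS for 18 h after serum-free pre-incubation. DNA synthesis taken as TCA-insoluble counts, four wells per concentration. Inhibition % = (control − sample)/(control − blank), where blank is DMEM alone.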

[3] = Compound was tested for the in vitro MC proliferation Inhibitory activity at a dose of 1 uM against normal human mesangial cells
Procedure, shortened: (§1)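 Normal human glomerular mesangial cells grown in MCDB131 with 5% FBS, amphotericin B and gentamycin. Plated at 2 × 10⁴ cells/well for 3 days, then serum-free 4 days. Exposed to compound in DMEM + 2% FBS for 18 h with 1 μCi/mL [³H]thymidine. TCA-insoluble counts read; four wells per concentration. Inhibition % = (control − sample)/(control − DMEM blank).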

RPTEC [4] = assay: Compound was evaluated for the renal proximal tubular epithelial cell (RPTEC) proliferation assay using RPTEC''s at a dose of 0.1 uM; conditions: Homo sapiens
Procedure, shortened: (§2)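 Human renal proximal tubular epithelial cells handled as in the mesangial assay: plated 2 × 10⁴ cells/well for 3 days, serum-starved 4 days. Then 18 h in DMEM + 2% FBS with compound and 1 μCi/mL [³H]thymidine. TCA-precipitable counts measured; four wells per concentration. % inhibition = (control − sample)/(control − blank).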

[5] = Compound was tested for the in vitro MC proliferation Inhibitory activity at a dose of 0.1 uM against normal human mesangial cells; procedure, shortened: as §1
RPTEC [6] = assay: Compound was evaluated for the renal proximal tubular epithelial cell ( RPTEC) proliferation assay using RPTEC''s at a dose of 1 uM; conditions: Homo sapiens; procedure, shortened: as §2

SMILES | inhibition at 10 µM [1] | inhibition at 10 µM (RPTEC [2]) | inhibition at 1 µM [3] | inhibition at 0.1 µM (RPTEC [4]) | inhibition at 0.1 µM [5] | inhibition at 1 µM (RPTEC [6])
Cc1c(Cc2c(Cl)cccc2Cl)c(=O)oc2cc(OCC(=O)OCC(=O)c3ccccc3)ccc12 | 66% | 31% | 60% | 35% | 49% | 24%
CCOP(=O)(Cc1ccc(C(=O)Nc2nc(-c3ccccc3)ns2)cc1)OCC | 108% | 96% | 85% | 33% | 62% | 61%
CCOC(=O)c1cc(NC(=O)NC(=O)c2c(Cl)cccc2Cl)ccc1Oc1cncc(Cl)c1 | 112% | 96% | 105% | -1% | 90% | 32%
CO/C(O)=C(/C=N/c1ccc(Oc2ccccc2OC(C)C)nc1)NC(=O)c1ccccc1 | 82% | 8% | 73% | 2% | 68% | 12%
CCOP(=O)(Cc1ccc(C(=O)Nc2ccc(Br)cc2C#N)cc1)OCC [IBROLIPIM] | 56% | 77% | – | – | – | –
CCOP(=O)(Cc1ccc(C(=O)Nc2ccccn2)cc1)OCC | 68% | 60% | 65% | 23% | 62% | 32%
CCOP(=O)(Cc1ccc(C(=O)Nc2cc(-c3ccc(Cl)cc3)no2)cc1)OCC | 94% | 99% | 91% | 30% | 69% | 88%
Cc1c(Cc2c(Cl)cccc2Cl)c(=O)oc2cc(OCC(=O)OCC(=O)c3ccc(Cl)cc3)ccc12 | 80% | 21% | 74% | 16% | 72% | 6%
CCOP(=O)(Cc1ccc(C(=O)Nc2nc3c(OC)cc(OC)cc3s2)cc1)OCC | 108% | 103% | 59% | 33% | 59% | 39%
